Data set [1] deals with Vero. The data set can be described thus: Cytotoxicity against african green monkey Vero cells at 10 uM after 72 hrs by crystal violet dye assay. Format: cell-based. The note with it: chlorocebus sabaeus. The gist of the method:
(§1)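 Vero cells (African green monkey kidney) grown in MEM with 10% heat-inactivated fetal calf serum, penicillin G and streptomycin, 5% CO2, 37 °C. Seeded 4 × 10^4 cells/well, exposed 24 h later to compound for 3 days. Methanol-fixed, crystal violet-stained, dye solubilized in acidic isopropanol, absorbance read at 540 nm. Cytotoxicity is calculated against untreated controls. Mean of three experiments run in duplicate.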

Data set [2] has as its system 2008. The data set can be described thus: Cytotoxicity against cisplatin-sensitive human 2008 cells after 72 hrs by crystal violet dye assay. The data set is classed as functional, cell-based. Conditions: Homo sapiens, 2008, 72 h. The gist of the method:
(§2)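 2008 ovarian carcinoma cells or the cisplatin-resistant C13* subline, grown in RPMI 1640 with 10% heat-inactivated FBS and gentamycin, 5% CO2, 37 °C, mycoplasma-negative. Seeded 4 × 10^4 cells/well, exposed 24 h later to compound for 3 days. Crystal violet stain solubilized in acidic isopropanol, absorbance read at 540 nm versus untreated controls. IC50 taken from dose–response curves. Mean of three experiments run in duplicate.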

Data set [3] deals with 2008. The data set can be described thus: Resistant factor, ratio of IC50 for cisplatin-resistant human C13 cells to IC50 for cisplatin-sensitive human 2008 cells. The data set is classed as functional. The gist of the method: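 RF^I is the IC50 in C13* cells divided by the IC50 in parental 2008 cells. Both IC50s come from a 3-day crystal violet dose–response assay, read at 540 nm.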

The nature of data set [4]: Cytotoxicity against cisplatin-resistant human C13 cells at 10 uM after 72 hrs by crystal violet dye assay. The data set is classed as functional. An outline of the steps: as §2
Data set [5] concerns Vero. The data set can be described thus: Cytotoxicity against african green monkey Vero cells at 5 uM after 72 hrs by crystal violet dye assay. Conditions: chlorocebus sabaeus. Format: cell-based. An outline of the steps:
as §1

The test system of data set [6] is Vero. Briefly: Resistance factor, ratio of IC50 for african green monkey Vero cells to IC50 for cisplatin-resistant human C13 cells. An outline of the steps:
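RF^II is the IC50 in Vero cells divided by the IC50 in C13* cells. Each IC50 comes from a 3-day crystal violet dose–response assay, read at 540 nm.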

Data set [7] deals with Vero. The data set can be described thus: Cytotoxicity against african green monkey Vero cells after 72 hrs by crystal violet dye assay. The note with it: Chlorocebus sabaeus. Format: cell-based. The gist of the method:
as §1

Data set [8] can be described thus: Cytotoxicity against cisplatin-resistant human C13 cells after 72 hrs by crystal violet dye assay. Conditions: C13, 72 h. Format: functional, cell-based. An outline of the steps:
as §2

Data set [9] relates to 2008. The data set can be described thus: Cytotoxicity against cisplatin-sensitive human 2008 cells at 10 uM after 72 hrs by crystal violet dye assay. The data set is classed as functional. The gist of the method:
as §2

The nature of data set [10]: Cytotoxicity against african green monkey Vero cells assessed as inhibition of growth at 750 uM after 72 hrs by crystal violet dye assay. The note with it: chlorocebus sabaeus, read-out: Activity. The data set is classed as cell-based. An outline of the steps:
as §1

For data set [11], the system named is 2008. The data set can be described thus: Cytotoxicity against cisplatin-sensitive human 2008 cells at 750 uM after 72 hrs by crystal violet dye assay. Format: functional. An outline of the steps: as §2
Data set [12] can be described thus: Cytotoxicity against african green monkey Vero cells assessed as cell survival at 750 uM after 72 hrs by crystal violet dye assay. Format: cell-based. The note with it: chlorocebus sabaeus, read-out: Activity. The gist of the method: as §1
Data set [13] is described as follows: Cytotoxicity against cisplatin-resistant human C13 cells at 750 uM after 72 hrs by crystal violet dye assay. The data set is classed as functional. An outline of the steps:
as §2

We go through four compounds from ChEMBL document CHEMBL1153447, “Synthesis, cytotoxic and combined cDDP activity of new stable curcumin derivatives” (Bioorg Med Chem, 2009).

For orientation: IC50 means the point on the concentration scale where inhibition reaches its midpoint. Take `COc1cc(/C=C/C(=O)CC(=O)/C=C/c2ccc(O)c(OC)c2)ccc1O` [CURCUMIN]: the Activity in [1] was 25%; in data set [4], 45%; in data set [5] it was 10%; in data set [9], 90%. For the same compound, the IC50 in data set [2] is 5 µM; in data set [7] it was 22 µM; in data set [8], 17 µM. Besides, the results for the “Ratio IC50” value in [3] and in data set [6] were 3.4 and 1.3, respectively.
As to `COc1cc(/C=C/C(=O)CC(=O)/C=C/c2ccc(O[C@@H]3O[C@H](CO)[C@@H](O)[C@H](O)[C@H]3O)c(OC)c2)ccc1O[C@@H]1O[C@H](CO)[C@@H](O)[C@H](O)[C@H]1O`, the IC50 worked out at 220 µM in data set [2] and 840 µM in data set [8]. Moreover, the “Ratio IC50” value in [3] was 3.8. In addition, in [10], the inhibition at 72 h, 750 µM was 20%.
Take `O=C(/C=C/c1ccc(O[C@@H]2O[C@H](CO)[C@@H](O)[C@H](O)[C@H]2O)c(O)c1)CC(=O)/C=C/c1ccc(O[C@@H]2O[C@H](CO)[C@@H](O)[C@H](O)[C@H]2O)c(O)c1`: the values for the Activity in [11] and in data set [13] were 70% and 15%, respectively. Also, in data set [12], the viability at 72 h, 750 µM worked out at 80%. The same compound returned an IC50 in [2] of 480 µM. Moreover, the “Ratio IC50” value in [3] was greater than 2.
In the case of `O=C(/C=C/c1ccc(O[C@@H]2O[C@H](CO)[C@@H](O)[C@H](O)[C@H]2O)cc1)CC(=O)/C=C/c1ccc(O[C@@H]2O[C@H](CO)[C@@H](O)[C@H](O)[C@H]2O)cc1`, the IC50 in [2] is 22 µM; in data set [7], 330 µM; in data set [8], 83 µM. Besides, the “Ratio IC50” value is recorded as 3.8 in data set [3] and 3.97 in data set [6].
